Laboratory results as given in ChEMBL document CHEMBL1149321, “Synthesis, radiosynthesis, and biological evaluation of carbon-11 and iodine-123 labeled 2beta-carbomethoxy-3beta-[4'-((Z)-2-haloethenyl)phenyl]tropanes: candidate radioligands for in vivo imaging of the serotonin transporter” (J Med Chem, 2004).

Assays:
[1] = Ratio of radioactivity in frontal cortex of rat brain to that of rat cerebellum after intravenous administration after 30 min; format: functional
Outline: (§1)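 Male Sprague–Dawley rats (200–250 g) given ~20 μCi [123I] tracer iv in 0.2 mL 10% ethanol/saline under ketamine/xylazine; killed at 5, 30, 60, 120 min (n = 5; n = 4 at 120 min). Brain regions dissected, gamma counted, decay-corrected to %ID/g; regional uptake divided by cerebellum.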

[2] = Ratio of radioactivity in brainstem of rat brain to that of rat cerebellum after intravenous administration after 120 min; format: functional; outline: as §1
[3] = Ratio of radioactivity in striatum of rat brain to that of rat cerebellum after intravenous administration after 5 min; format: functional; outline: as §1
Rattus norvegicus [4] = assay: Distribution of the radio labelled compound in rest of rat brain after intravenous administration in absence of blocker after 60 min; format: ADME, organism-based; conditions: in vivo, 1 h
Outline: (§2)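 Male Sprague–Dawley rats (200–250 g) under ketamine/xylazine anaesthesia with tail-vein cannulas. Blocker or none given 15 min before ~20 μCi [123I] tracer iv in 0.2 mL 10% ethanol/saline; blocker dose 4 mg/kg.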

Rattus norvegicus [5] = assay: Distribution of the radio labelled compound in occipital cortex of rat brain after intravenous administration in absence of blocker after 60 min; format: ADME, organism-based; conditions: in vivo, 1 h; outline: as §2
Rattus norvegicus [6] = assay: Distribution in frontal cortex of rat brain after intravenous administration by using [123I]ZIET after 120 min; format: ADME, organism-based; conditions: in vivo, 2 h
Outline: (§3)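 Male Sprague–Dawley rats (200–250 g), fed ad libitum, given ~20 μCi radiotracer iv via tail-vein cannula in 0.2 mL 10% ethanol/saline under ketamine/xylazine im anesthesia. Killed at 5, 30, 60 or 120 min (n = 5; n = 4 at 120 min). Brain regions dissected, weighed, gamma-counted with dose standards, decay-corrected; mean %ID/g ± SE.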

Rattus norvegicus [7] = assay: Distribution of the radio labelled compound in occipital cortex of rat brain after intravenous administration in presence of RTI-113 after 60 min; format: ADME, organism-based; conditions: in vivo, 1 h; outline: as §2
Rattus norvegicus [8] = assay: Distribution in rest of rat brain after intravenous administration by using [123I]ZIET after 120 min; format: ADME, organism-based; conditions: in vivo, 2 h; outline: as §3
Rattus norvegicus [9] = assay: Distribution in brainstem of rat brain after intravenous administration by using [123I]ZIET after 30 min; format: ADME, organism-based; conditions: in vivo, 0.5 h; outline: as §3
Rattus norvegicus [10] = assay: Distribution of the radio labelled compound in brainstem of rat brain after intravenous administration in presence of reboxetine after 60 min; format: ADME, organism-based; conditions: in vivo, 1 h
Outline: (§4)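 Male Sprague–Dawley rats (200–250 g), ketamine/xylazine anesthesia, tail-vein cannula. Blocker (4 mg/kg) or nothing given 15 min before iv [123I]ZIET in 10% ethanol/saline. Killed 60 min post-tracer.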

[11] = Ratio of radioactivity in occipital cortex of rat brain to that of rat cerebellum after intravenous administration after 30 min; format: functional; outline: as §1
Rattus norvegicus [12] = assay: Distribution of the radio labelled compound in frontal cortex of rat brain after intravenous administration in absence of blocker after 60 min; format: ADME, organism-based; conditions: in vivo, 1 h; outline: as §2
Rattus norvegicus [13] = assay: Distribution in hypothalamus of rat brain after intravenous administration by using [123I]ZIET after 5 min; format: ADME, organism-based; conditions: in vivo; outline: as §3
Rattus norvegicus [14] = assay: Distribution of the radio labelled compound in blood of rat brain after intravenous administration in presence of citalopram after 60 min; format: ADME, organism-based; conditions: in vivo, 1 h; outline: as §4
Rattus norvegicus [15] = assay: Distribution in cerebellum of rat brain after intravenous administration by using [123I]ZIET after 5 min; format: ADME, organism-based; conditions: in vivo; outline: as §3
[16] = Ratio of radioactivity in occipital cortex of rat brain to that of rat cerebellum after intravenous administration after 5 min; format: functional; outline: as §1
Rattus norvegicus [17] = assay: Distribution in cerebellum of rat brain after intravenous administration by using [123I]ZIET after 120 min; format: ADME, organism-based; conditions: in vivo, 2 h; outline: as §3
Rattus norvegicus [18] = assay: Distribution in blood […] after intravenous administration by using [123I]-ZIET after 60 min; format: ADME, organism-based; conditions: in vivo, 1 h; outline: as §3
Rattus norvegicus [19] = assay: Distribution in brainstem of rat brain after intravenous administration by using [123I]ZIET after 5 min; format: ADME, organism-based; conditions: in vivo; outline: as §3
Rattus norvegicus [20] = assay: Distribution of the radio labelled compound in hippocampus of rat brain after intravenous administration in presence of citalopram after 60 min; format: ADME, organism-based; conditions: in vivo, 1 h; outline: as §2
Rattus norvegicus [21] = assay: Distribution in occipital cortex of rat brain after intravenous administration by using [123I]ZIET after 60 min; format: ADME, organism-based; conditions: in vivo, 1 h; outline: as §3
[22] = Ratio of radioactivity in striatum of rat brain to that of rat cerebellum after intravenous administration after 60 min; format: functional; outline: as §1
Rattus norvegicus [23] = assay: Distribution of the radio labelled compound in rest of rat brain after intravenous administration in presence of citalopram after 60 min; format: ADME, organism-based; conditions: in vivo, 1 h; outline: as §2
[24] = Ratio of radioactivity in striatum of rat brain to that of rat cerebellum after intravenous administration after 30 min; format: functional; outline: as §1
Rattus norvegicus [25] = assay: Distribution in thyroid of rat brain after intravenous administration by using [123I]ZIET after 60 min; format: ADME, organism-based, Thyroid gland; conditions: in vivo, 1 h; outline: as §3
Rattus norvegicus [26] = assay: Distribution in rest of rat brain after intravenous administration by using [123I]ZIET after 60 min; format: ADME, organism-based; conditions: in vivo, 1 h; outline: as §3
Rattus norvegicus [27] = assay: Distribution of the radio labelled compound in frontal cortex of rat brain after intravenous administration in presence of reboxetine after 60 min; format: ADME, organism-based; conditions: in vivo, 1 h; outline: as §2
Rattus norvegicus [28] = assay: Distribution in striatum of rat brain after intravenous administration by using [123I]-ZIET after 30 min; format: ADME, organism-based; conditions: in vivo, 0.5 h; outline: as §3
Rattus norvegicus [29] = assay: Distribution of the radio labelled compound in striatum of rat brain after intravenous administration in presence of RTI-113 after 60 min; format: ADME, organism-based; conditions: in vivo, 1 h; outline: as §2
Rattus norvegicus [30] = assay: Distribution in rest of rat brain after intravenous administration by using [123I]ZIET after 30 min; format: ADME, organism-based; conditions: in vivo, 0.5 h; outline: as §3
[31] = Ratio of radioactivity in hippocampus of rat brain to that of rat cerebellum after intravenous administration after 60 min; format: functional; outline: as §1
Rattus norvegicus [32] = assay: Distribution of the radio labelled compound in hypothalamus of rat brain after intravenous administration in presence of RTI-113 after 60 min; format: ADME, organism-based; conditions: in vivo, 1 h; outline: as §2
Rattus norvegicus [33] = assay: Distribution in hippocampus of rat brain after intravenous administration by using [123I]ZIET after 30 min; format: ADME, organism-based; conditions: in vivo, 0.5 h; outline: as §3
Rattus norvegicus [34] = assay: Distribution in occipital cortex of rat brain after intravenous administration by using [123I]ZIET after 30 min; format: ADME, organism-based; conditions: in vivo, 0.5 h; outline: as §3
Rattus norvegicus [35] = assay: Distribution of the radio labelled compound in brainstem of rat brain after intravenous administration in presence of RTI-113 after 60 min; format: ADME, organism-based; conditions: in vivo, 1 h; outline: as §4
Rattus norvegicus [36] = assay: Distribution of the radio labelled compound in frontal cortex of rat brain after intravenous administration in presence of RTI-113 after 60 min; format: ADME, organism-based; conditions: in vivo, 1 h; outline: as §2
[37] = Ratio of radioactivity in frontal cortex of rat brain to that of rat cerebellum after intravenous administration after 5 min; format: functional; outline: as §1
Rattus norvegicus [38] = assay: Distribution in hippocampus of rat brain after intravenous administration by using [123I]ZIET after 5 min; format: ADME, organism-based; conditions: in vivo; outline: as §3
Rattus norvegicus [39] = assay: Distribution of the radio labelled compound in hippocampus of rat brain after intravenous administration in presence of reboxetine after 60 min; format: ADME, organism-based; conditions: in vivo, 1 h; outline: as §2
Rattus norvegicus [40] = assay: Distribution of the radio labelled compound in rest of rat brain after intravenous administration in presence of RTI-113 after 60 min; format: ADME, organism-based; conditions: in vivo, 1 h; outline: as §2
[41] = Ratio of radioactivity in hippocampus of rat brain to that of rat cerebellum after intravenous administration after 120 min; format: functional; outline: as §1
Rattus norvegicus [42] = assay: Distribution of the radio labelled compound in hypothalamus of rat brain after intravenous administration in presence of reboxetine after 60 min; format: ADME, organism-based; conditions: in vivo, 1 h; outline: as §2
Rattus norvegicus [43] = assay: Distribution in frontal cortex of rat brain after intravenous administration by using [123I]-ZIET after 30 min; format: ADME, organism-based; conditions: in vivo, 0.5 h; outline: as §3
Rattus norvegicus [44] = assay: Distribution in blood […] after intravenous administration by using [123I]-ZIET after 30 min; format: ADME, organism-based; conditions: in vivo, 0.5 h; outline: as §3

In the case of `COC(=O)C1C(c2ccc(/C=C\[123I])cc2)CC2CCC1N2C` (centres undefined), the Ratio [1] is reported as 2, the Ratio [2] is reported as 3 and the Ratio [3] is reported as 1.1. For the same compound, the Activity (Rattus norvegicus [4]) was 0.37, the Activity (Rattus norvegicus [5]) was 0.46 and the Activity (Rattus norvegicus [6]) was 0.48. For the same compound, the Activity (Rattus norvegicus [7]) was 0.42, the Activity (Rattus norvegicus [8]) was 0.39 and the Activity (Rattus norvegicus [9]) was 0.65. It also gave an Activity (Rattus norvegicus [10]) of 0.36, a Ratio [11] of 1.8 and an Activity (Rattus norvegicus [12]) of 0.53. It also gave an Activity (Rattus norvegicus [13]) of 0.36, an Activity (Rattus norvegicus [14]) of 0.21 and an Activity (Rattus norvegicus [15]) of 0.34. The Ratio [16] was 1.3, the Activity (Rattus norvegicus [17]) was 0.14 and the Activity (Rattus norvegicus [18]) was 0.43. It also gave an Activity (Rattus norvegicus [19]) of 0.35, an Activity (Rattus norvegicus [20]) of 0.17 and an Activity (Rattus norvegicus [21]) of 0.63. It also gave a Ratio [22] of 2.6, an Activity (Rattus norvegicus [23]) of 0.18 and a Ratio [24] of 1.8. The Activity (Rattus norvegicus [25]) was 1.11, the Activity (Rattus norvegicus [26]) was 0.54 and the Activity (Rattus norvegicus [27]) was 0.47. For the same compound, the Activity (Rattus norvegicus [28]) was 0.76, the Activity (Rattus norvegicus [29]) was 0.45 and the Activity (Rattus norvegicus [30]) was 0.66. The Ratio [31] was 2.3, the Activity (Rattus norvegicus [32]) was 0.55 and the Activity (Rattus norvegicus [33]) was 0.72. The Activity (Rattus norvegicus [34]) was 0.76, the Activity (Rattus norvegicus [35]) was 0.35 and the Activity (Rattus norvegicus [36]) was 0.49. It also gave a Ratio [37] of 1.3, an Activity (Rattus norvegicus [38]) of 0.38 and an Activity (Rattus norvegicus [39]) of 0.41. The Activity (Rattus norvegicus [40]) was 0.36, the Ratio [41] was 3.4 and the Activity (Rattus norvegicus [42]) was 0.46. For the same compound, the Activity (Rattus norvegicus [43]) was 0.82 and the Activity (Rattus norvegicus [44]) was 0.53.
